Data as given in ChEMBL document CHEMBL4152330, “Arylamino containing hydroxamic acids as potent urease inhibitors for the treatment of Helicobacter pylori infection” (Eur J Med Chem, 2018).
The source made the active and inactive calls. No cut-off for these calls is given here.

Experiments:
[1] = target: T1, Urease subunit alpha/Urease subunit beta (Helicobacter pylori (strain ATCC 700392 / 26695) (Campylobacterpylori), UniProt P69996); experiment: Inhibition of Helicobacter pylori ATCC 43504 urease assessed as reduction in ammonia production preincubated for 1.5 hrs under cell free condition by indophenol method; format: protein-complex assay, Helicobacter pylori NCTC 11637 = CCUG 17874 = ATCC 43504
T1 sequence (P69996 whole entry): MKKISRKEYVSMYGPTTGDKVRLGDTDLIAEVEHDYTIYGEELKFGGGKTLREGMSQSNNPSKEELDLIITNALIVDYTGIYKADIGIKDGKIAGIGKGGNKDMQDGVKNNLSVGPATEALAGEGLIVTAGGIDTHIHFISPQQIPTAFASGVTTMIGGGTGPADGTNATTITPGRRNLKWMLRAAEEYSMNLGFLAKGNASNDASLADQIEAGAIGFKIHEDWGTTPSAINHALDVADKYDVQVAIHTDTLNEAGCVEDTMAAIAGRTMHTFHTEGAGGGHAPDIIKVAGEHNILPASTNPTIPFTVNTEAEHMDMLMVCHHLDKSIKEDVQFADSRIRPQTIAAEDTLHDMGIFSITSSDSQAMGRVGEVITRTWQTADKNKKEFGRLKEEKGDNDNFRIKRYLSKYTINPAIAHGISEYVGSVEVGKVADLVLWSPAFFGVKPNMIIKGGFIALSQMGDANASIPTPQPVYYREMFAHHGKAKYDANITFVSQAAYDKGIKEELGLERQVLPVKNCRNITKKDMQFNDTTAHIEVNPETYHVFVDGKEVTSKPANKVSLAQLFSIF
T1 sequence (P14916 whole entry, further chain): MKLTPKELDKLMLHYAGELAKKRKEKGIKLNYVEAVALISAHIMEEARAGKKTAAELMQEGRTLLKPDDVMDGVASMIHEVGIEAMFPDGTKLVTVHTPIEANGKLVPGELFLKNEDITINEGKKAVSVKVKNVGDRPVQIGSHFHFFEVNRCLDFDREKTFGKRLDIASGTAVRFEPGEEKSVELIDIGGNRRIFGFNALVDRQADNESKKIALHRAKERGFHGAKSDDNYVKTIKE
Summary of the method: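 Crude urease from sonicated ATCC 43504 cells (grown microaerobically in Brucella broth with 10% sheep blood), desalted on Sephadex G-25 and stored in 50% glycerol at 4 °C. Enzyme (10U) pre-incubated with test compound 1.5 h at room temperature. Ammonia production read by Weatherburn indophenol method.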

[2] = target: T2, Urease subunit alpha/Urease subunit beta (Helicobacter pylori (strain ATCC 700392 / 26695) (Campylobacterpylori)) (UniProt P69996+P14916); experiment: Ratio of IC50 for Helicobacter pylori ATCC 43504 urease under cell free condition to IC50 for urease in intact Helicobacter pylori ATCC 43504; format: protein-complex assay; settings: Helicobacter pylori NCTC 11637 = CCUG 17874 = ATCC 43504
T2 sequence (P14916 whole entry, looked up): as the sequence (P14916 whole entry, further chain) above
T2 sequence (P69996 whole entry, looked up): as the sequence (P69996 whole entry) above
Summary of the method: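 Cell-free arm: desalted crude H. pylori urease lysate (10 U) was preincubated with compound for 1.5 h at room temperature. Intact-cell arm: the same set-up with H. pylori cell suspension (4.0 × 10^7 CFU/mL) in place of the enzyme. Ammonia was measured by the indophenol method in both arms.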

[3] = target: T1, Urease subunit alpha/Urease subunit beta; experiment: Inhibition of urease in Helicobacter pylori ATCC 43504 assessed as reduction in ammonia production preincubated for 1.5 hrs by indophenol method; format: protein-complex assay, Helicobacter pylori NCTC 11637 = CCUG 17874 = ATCC 43504
Summary of the method: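 Crude urease was prepared from H. pylori harvested from broth, PBS-washed, frozen at -80 °C, sonicated with protease inhibitors, centrifuged, desalted on Sephadex G-25 and stored in 50% glycerol at 4 °C. Enzyme (10 U) was preincubated with test compound for 1.5 h at room temperature. Ammonia production was read by the Weatherburn indophenol method.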

[4] = target: T2, Urease subunit alpha/Urease subunit beta (Helicobacter pylori (strain ATCC 700392 / 26695) (Campylobacterpylori)); experiment: Potency index, ratio of AHA IC50 to compound IC50 for Helicobacter pylori ATCC 43504 urease assessed as reduction in ammonia production preincubated for 1.5 hrs under cell free condition by indophenol method; format: protein-complex assay; settings: Helicobacter pylori NCTC 11637 = CCUG 17874 = ATCC 43504
Helicobacter pylori [5] = experiment: Antibacterial activity against Helicobacter pylori ATCC 43504 infected in Kunming mouse assessed as bacterial eradication at 32 mg/kg, po bid treated for 14 days relative to control; format: functional, NCTC 11637 = CCUG 17874 = ATCC 43504
Summary of the method: (§1)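 Mice (18–22 g) fasted 4 h, then given 0.2 mol/L NaHCO3 intragastrically. Fifteen min later they were inoculated intragastrically with H. pylori (1 × 10^9 cfu/mL), once daily for a week. Three weeks later mice were randomized (n=13/group). Compound in 0.5% CMC-Na was given intragastrically at 8:00 and 18:00 daily for 14 days. Eradication was compared with an untreated infected model group.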

Helicobacter pylori [6] = experiment: Antibacterial activity against Helicobacter pylori ATCC 43504 infected in Kunming mouse assessed as reduction in gastric mucosa injury in mouse stomach at 32 mg/kg, po bid treated for 14 days by hematoxylin and eosin staining based assay; format: functional, organism-based; settings: NCTC 11637 = CCUG 17874 = ATCC 43504
Summary of the method: (§2)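 KM mice (18–22 g) were pretreated with NaHCO3 and infected intragastrically with H. pylori (1 × 10^9 cfu/mL) daily for one week. After three weeks, groups (n=13) received compound in 0.5% CMC-Na intragastrically b.i.d. for 14 days. Part of each stomach was fixed in 4% paraformaldehyde, paraffin-embedded and cut at 3.0 µm to assess gastric mucosal lesions against an untreated infected model.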

Helicobacter pylori [7] = experiment: Antibacterial activity against Helicobacter pylori ATCC 43504 infected in Kunming mouse assessed as bacterial eradication at 64 mg/kg, po bid treated for 14 days relative to control; format: functional, NCTC 11637 = CCUG 17874 = ATCC 43504; summary of the method: as §1
Helicobacter pylori [8] = experiment: Antibacterial activity against Helicobacter pylori ATCC 43504 infected in Kunming mouse assessed as bacterial eradication at 128 mg/kg, po bid treated for 14 days relative to control; format: functional, NCTC 11637 = CCUG 17874 = ATCC 43504; summary of the method: as §1
[9] = Acute toxicity in po dosed Kunming mouse assessed as induction of mortality administered as single dose and measured after 14 days; format: organism-based; settings: in vivo
Summary of the method: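 Male and female adult KM mice, 18–22 g, n=10 per group. Single intragastric dose of 500, 1000, 2000, 3000 or 5000 mg/kg in 0.5% CMC-Na, 200 μL per mouse; controls received vehicle alone. Mortality recorded over 14 days. LD50 estimated by probit analysis.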

[10] = target: T1, Urease subunit alpha/Urease subunit beta; experiment: Mixed type non-competitive inhibition of urease in Helicobacter pylori ATCC 43504 assessed as enzyme-substrate-inhibitor complex constant preincubated for 1.5 hrs by indophenol method; format: protein-complex assay, Helicobacter pylori NCTC 11637 = CCUG 17874 = ATCC 43504
Summary of the method: (§3)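 Crude H. pylori ATCC 43504 urease with compound pre-incubated 1.5 h at room temperature, then ammonia production velocity measured by indophenol method across a urea concentration gradient at each fixed inhibitor concentration. V–[S] data fitted nonlinearly to assign inhibition type. Fitting constants plotted linearly against [I]; Ki and K'i taken from X-axis intercepts. Triplicate.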

[11] = target: T1, Urease subunit alpha/Urease subunit beta; experiment: Mixed type non-competitive inhibition of urease in Helicobacter pylori ATCC 43504 assessed as reduction in ammonia production preincubated for 1.5 hrs by indophenol method; format: protein-complex assay, Helicobacter pylori NCTC 11637 = CCUG 17874 = ATCC 43504; summary of the method: as §3
Helicobacter pylori [12] = experiment: Antibacterial activity against Helicobacter pylori ATCC 43504 infected in Kunming mouse assessed as reduction in gastric mucosa injury in mouse stomach at 16 mg/kg, po bid treated for 14 days by hematoxylin and eosin staining based assay; format: functional, organism-based; settings: NCTC 11637 = CCUG 17874 = ATCC 43504; summary of the method: as §2
Helicobacter pylori [13] = experiment: Antibacterial activity against Helicobacter pylori ATCC 43504 infected in Kunming mouse assessed as bacterial eradication at 16 mg/kg, po bid treated for 14 days relative to control; format: functional, NCTC 11637 = CCUG 17874 = ATCC 43504; summary of the method: as §1

Row | SMILES | IC50 [1] | Ratio IC50 [2] | further results
1 | O=C(CNc1ccc(Cl)cc1)NO | 2.47 µM | 46 to 110 | –
2 | O=C(CCNc1ccc([N+](=O)[O-])cc1)NO | 1.23 µM | 46 to 110 | –
3 | O=C(CCNc1ccc(Cl)c(Cl)c1)NO | 0.71 µM | 46 to 110 | IC50 [3]: 38.9 µM
4 | O=C(CCNc1ccccc1)NO | 1.22 µM | 46 to 110 | –
5 | O=C(CNc1cccc(Cl)c1Cl)NO | 14.8 µM | 46 to 110 | –
6 | O=C(CCNc1cc(Cl)ccc1Cl)NO | 0.45 µM | 46 to 110 | IC50 [3]: 29.5 µM
7 | O=C(CNc1ccc(Br)cc1)NO | 2.01 µM | 46 to 110 | Ratio IC50 [4]: 2 to 24
8 | COc1cccc(NCC(=O)NO)c1 | 21.8 µM | 46 to 110 | –
9 | O=C(CNc1cccc(Br)c1)NO | 0.86 µM | 46 to 110 | Ratio IC50 [4]: 2 to 24; IC50 [3]: 48.1 µM
10 | O=C(CNc1ccc(Cl)c(Cl)c1)NO | 0.76 µM | 46 to 110 | IC50 [3]: 41.6 µM
11 | O=C(CCNc1ccccc1Cl)NO | 0.055 µM | 46 to 110 | Activity (Helicobacter pylori [5]): 84.6%; Activity (Helicobacter pylori [6]): Active; Activity (Helicobacter pylori [7]): 92.3%; IC50 [3]: 5.91 µM; Activity (Helicobacter pylori [8]): 100%; LD50 at 336 h [9]: 3350 mg/kg
12 | O=C(CNc1ccccc1Br)NO | 12.3 µM | 46 to 110 | Ratio IC50 [4]: 2 to 24
13 | O=C(CCNc1cc(F)cc(F)c1)NO | 1.52 µM | 46 to 110 | –
14 | O=C(CCNc1ccc(F)cc1)NO | 0.18 µM | 46 to 110 | IC50 [3]: 17.9 µM
15 | COc1ccccc1NCCC(=O)NO | 1.64 µM | 46 to 110 | –
16 | O=C(CN1CCCc2ccccc21)NO | 71.1 µM | 46 to 110 | –
17 | CC(=O)NO [ACETOHYDROXAMIC ACID] | – | 46 to 110 | Activity (Helicobacter pylori [5]): 44.4%; Activity (Helicobacter pylori [6]): Active; IC50 [3]: 172 µM
18 | Cc1cc(C)cc(NCCC(=O)NO)c1 | 2.93 µM | 46 to 110 | –
19 | O=C(CNc1cc(Cl)cc(Cl)c1)NO | 0.13 µM | 46 to 110 | IC50 [3]: 16.9 µM; Ki [10]: 0.315 µM; Ki [11]: 1.66 µM
20 | O=C(CNc1ccc(F)cc1)NO | 7.41 µM | 46 to 110 | –
21 | O=C(CCNc1cccc(Cl)c1Cl)NO | 3.83 µM | 46 to 110 | –

Row | SMILES | IC50 [1] | Ratio IC50 [2] | further results
22 | Cc1ccc(NCC(=O)NO)cc1 | 3.91 µM | 46 to 110 | –
23 | O=C(CCNc1ccccc1Br)NO | 0.13 µM | 46 to 110 | IC50 [3]: 14.5 µM
24 | O=C(CNc1c(Cl)cccc1Cl)NO | 191 µM | 46 to 110 | –
25 | O=C(CCNc1ccc(Cl)cc1Cl)NO | 0.018 µM | 46 to 110 | Activity (Helicobacter pylori [12]): Active; Activity (Helicobacter pylori [5]): 100%; Activity (Helicobacter pylori [6]): Active; Activity (Helicobacter pylori [7]): 100%; Ratio IC50 [4]: > 1500; IC50 [3]: 0.14 µM; Activity (Helicobacter pylori [13]): 92.3%; LD50 at 336 h [9]: 3130 mg/kg; Ki [10]: 0.0602 µM; Ki [11]: 0.442 µM
26 | O=C(CCNc1cccc([N+](=O)[O-])c1)NO | 5.1 µM | 46 to 110 | –
27 | O=C(CNc1ccccc1Cl)NO | 58.9 µM | 46 to 110 | –
28 | O=C(CNc1cccc(Cl)c1)NO | 1.15 µM | 46 to 110 | –
29 | O=C(CNc1cc(Cl)ccc1Cl)NO | 1.64 µM | 46 to 110 | –
30 | COc1ccc(NCC(=O)NO)cc1 | 69.8 µM | 46 to 110 | –
31 | O=C(CNc1ccc(Cl)cc1Cl)NO | 66.1 µM | 46 to 110 | –
32 | O=C(CCNc1c(Cl)cccc1Cl)NO | 25 µM | 46 to 110 | –
33 | O=C(CNc1cccc([N+](=O)[O-])c1)NO | 8.21 µM | 46 to 110 | –
34 | COc1ccccc1NCC(=O)NO | 152 µM | 46 to 110 | –
35 | O=C(CNc1cc(F)cc(F)c1)NO | 5.11 µM | 46 to 110 | –
36 | O=C(CNc1ccccc1)NO | 4.67 µM | 46 to 110 | –
37 | COc1cc(NCC(=O)NO)cc(OC)c1 | 2.28 µM | 46 to 110 | –
38 | O=C(CCN1CCCc2ccccc21)NO | 21.1 µM | 46 to 110 | –
39 | O=C(CCNc1ccccc1[N+](=O)[O-])NO | 10.5 µM | 46 to 110 | –
40 | Cc1cc(C)cc(NCC(=O)NO)c1 | 2.12 µM | 46 to 110 | –
41 | O=C(CCNc1cc(Cl)cc(Cl)c1)NO | 0.043 µM | 46 to 110 | Activity (Helicobacter pylori [5]): 92.3%; Activity (Helicobacter pylori [6]): Active; Activity (Helicobacter pylori [7]): 100%; IC50 [3]: 3.9 µM; Activity (Helicobacter pylori [8]): 100%; LD50 at 336 h [9]: 2980 mg/kg; Ki [10]: 0.153 µM; Ki [11]: 1.57 µM
